# Assay results as given in publication PMC8811920 (ACS Omega, 2022).
# Key:
# urease = assay: Urease inhibition assay; format: biochemical; conditions: 10 μL sample, 4 mg/mL in DMSO
# Method in brief: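 Mix: 25 μL urease, 50 μL phosphate buffer (3 mM, pH 4.5, containing 100 mM urea) and 10 μL sample (4 mg/mL in DMSO); 15 min at 30 °C. Ammonia detected by phenol–nitroprusside reagent plus alkaline hypochlorite, then 50 min at 30 °C. Read at 630 nm. Thiourea as control. % inhibition = (OD blank − OD sample)/OD blank × 100.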
# Salmonella typhi = assay: Antibacterial assay of isolated compounds, S. typhi; format: cell-based; conditions: cefixime positive control
# M. luteus = assay: Antibacterial assay of isolated compounds, M. luteus; format: cell-based; conditions: cefixime positive control
# [1] = Total antioxidant capacity; conditions: sample 4 mg/mL in DMSO, ascorbic acid equivalents
# Method in brief: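 100 μL sample (4 mg/mL in DMSO) mixed with 900 μL phosphomolybdenum reagent (0.6 M H2SO4, 28 mM sodium phosphate, 4 mM ammonium molybdate). Heated 90 min at 95 °C, cooled to room temperature, and 200 μL read at 630 nm. Quantified against an ascorbic acid calibration curve as μg AAE/mg extract. Triplicate.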
# Total reducing power = conditions: sample 4 mg/mL in DMSO, ascorbic acid equivalents
# Method in brief: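 200 μL sample (4 mg/mL in DMSO) mixed with 400 μL phosphate buffer (0.2 mol/L, pH 6.6) and 1% potassium ferricyanide; 20 min at 50 °C. Added 10% trichloroacetic acid and centrifuged 10 min at 3000 rpm. 200 μL of upper layer mixed with 0.1% FeCl3 and read at 630 nm. Expressed as μg ascorbic acid equivalent/mg extract from a calibration curve. Triplicate.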
# α-amylase = assay: α-Amylase inhibition assay; format: biochemical; conditions: 10 μL sample, 4 mg/mL in DMSO
# Method in brief: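 Mix in pH 6.8 phosphate buffer: α-amylase (0.14 U/mL), 10 μL sample (4 mg/mL in DMSO) and starch (2 mg/mL); 30 min at 50 °C. Stopped with 1 M HCl, then iodine/KI reagent (5 mM each) added. Read at 540 nm. Acarbose positive control at 5−200 μg/mL. Sample-free well taken as 100% activity; blank lacked sample and enzyme.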
# E. aerogenes = assay: Antibacterial assay of isolated compounds, E. aerogenes; format: cell-based, Escherichia aerogenes; conditions: cefixime positive control
# S. setubal = assay: Antibacterial assay of isolated compounds, S. setubal; format: cell-based; conditions: cefixime positive control
# lipase = assay: Lipase inhibition assay; format: biochemical; conditions: 50 μL sample, 4 mg/mL in DMSO
# Method in brief: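 Lipase dissolved at 10 mg/mL in ultrapure water, spun 5 min at 16,000 rpm; supernatant used. Assay buffer 100 mM Tris, pH 8.2. Mix: 350 μL buffer, 150 μL lipase, 50 μL sample (4 mg/mL in DMSO). Started with 450 μL substrate: 0.08% v/v olive oil in 5 mM sodium acetate pH 5.0 with 1% Triton X-100. Incubated 2 h at 37 °C, spun, read at 400 nm. Orlistat standard. % inhibition = (OD blank − OD sample)/OD blank × 100.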
# S. aureus (ATCC # 6538) = assay: Antibacterial disc diffusion, S. aureus; format: cell-based, Staphylococcus aureus; conditions: isolated compounds; cefixime positive control
# [2] = DPPH radical scavenging assay; conditions: 10 μL sample + 190 μL DPPH, 30 min, 37 °C
# Method in brief: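 10 μL sample mixed with 190 μL DPPH solution in microplate and held 30 min at 37 °C. Absorbance read spectrophotometrically. % scavenging = (1 − Abs/Abc) × 100, where Abc is the reagent-only negative control; SC50 also described. Ascorbic acid as standard. Triplicate.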
smiles,measurement,setting,value
"O=C(O)c1ccccc1 [compound 4, benzoic acid]",urease inhibition (%),urease,65.8 ± 0.6%
same,"antibacterial ZOI, S. typhi",Salmonella typhi,15 ± 1.5 mm
same,"antibacterial ZOI, S. typhi",Salmonella typhi; listed as benzoic acid,15 mm
same,"antibacterial ZOI, M. luteus",M. luteus,13 ± 1.2 mm
same,TAC,[1],60.6 ± 1.8 μgAAE/mg extract
same,TRP,Total reducing power,59.5 ± 1.5 μgAAE/mg extract
same,amylase inhibition (%),α-amylase,36.5 ± 0.9%
same,"antibacterial ZOI, E. aerogenes",E. aerogenes,12 ± 1.4 mm
same,"antibacterial ZOI, S. setubal",S. setubal,15 ± 1.7 mm
same,lipase inhibition (%),lipase,58.9 ± 0.7%
same,"antibacterial ZOI, S. aureus",S. aureus (ATCC # 6538),12 ± 1.6 mm
same,DPPH % (free-radical scavenging),[2],50.8 ± 1.6%
"COC(=O)c1ccccc1 [compound 3, methyl benzoate]",urease inhibition (%),urease,55.1 ± 1.2%
same,"antibacterial ZOI, S. typhi",Salmonella typhi,10 ± 1.1 mm
same,"antibacterial ZOI, M. luteus",M. luteus,14 ± 1.1 mm
same,TAC,[1],82.5 ± 1.3 μgAAE/mg extract
same,TAC,[1]; listed as methyl benzoate,82.5 μgAAE/mg extract
same,TRP,Total reducing power,45.2 ± 1.6 μgAAE/mg extract
same,amylase inhibition (%),α-amylase,26.2 ± 0.5%
same,"antibacterial ZOI, E. aerogenes",E. aerogenes,15 ± 1.1 mm
same,"antibacterial ZOI, S. setubal",S. setubal,13 ± 1.1 mm
same,lipase inhibition (%),lipase,50.3 ± 0.5%
same,"antibacterial ZOI, S. aureus",S. aureus (ATCC # 6538),7 ± 0.8 mm
same,DPPH % (free-radical scavenging),[2],49.4 ± 1.9%
"C[C@H]1[C@H](C)CC[C@]2(C(=O)O)CC[C@]3(C)C(=CC[C@@H]4[C@@]5(C)CC[C@H](O)C(C)(C)[C@@H]5CC[C@]43C)[C@H]12 [compound 5, 3β-hydroxy-urs-12-en-28-oic acid]",urease inhibition (%),urease,78.8 ± 0.5%
same,"antibacterial ZOI, S. typhi",Salmonella typhi,16 ± 1.8 mm
same,"antibacterial ZOI, S. typhi",Salmonella typhi; listed as ursolic acid,16 mm
same,"antibacterial ZOI, M. luteus",M. luteus,14 ± 1.4 mm
same,TAC,[1],70.4 ± 1.8 μgAAE/mg extract
same,TRP,Total reducing power,76.2 ± 1.5 μgAAE/mg extract
same,amylase inhibition (%),α-amylase,48.9 ± 0.6%
same,"antibacterial ZOI, E. aerogenes",E. aerogenes,12 ± 1.3 mm
same,"antibacterial ZOI, S. setubal",S. setubal,13 ± 1.2 mm
same,lipase inhibition (%),lipase,76.6 ± 0.8%
same,"antibacterial ZOI, S. aureus",S. aureus (ATCC # 6538),13 ± 1.3 mm
same,DPPH % (free-radical scavenging),[2],58.6 ± 1.7%
"CCCCCCCCCCCCCCCCCCCCCCCCCCCCCCO [compound 2, 1-triacontanol]",urease inhibition (%),urease,82.5 ± 0.8%
same,"antibacterial ZOI, S. typhi",Salmonella typhi,10 ± 1.3 mm
same,"antibacterial ZOI, M. luteus",M. luteus,10 ± 0.9 mm
same,TAC,[1],89.5 ± 1.6 μgAAE/mg extract
same,TAC,[1]; listed as 1-triacontanol,89.5 μgAAE/mg extract
same,TRP,Total reducing power,55.2 ± 1.8 μgAAE/mg extract
same,amylase inhibition (%),α-amylase,29.9 ± 1.4%
same,"antibacterial ZOI, E. aerogenes",E. aerogenes,15 ± 1.4 mm
same,"antibacterial ZOI, E. aerogenes",E. aerogenes; listed as 1-triacontanol,15 mm
same,"antibacterial ZOI, S. setubal",S. setubal,15 ± 1.2 mm
same,"antibacterial ZOI, S. setubal",S. setubal; listed as 1-triacontanol,15 mm
same,lipase inhibition (%),lipase,50.8 ± 0.9%
same,"antibacterial ZOI, S. aureus",S. aureus (ATCC # 6538),9 ± 1.3 mm
same,DPPH % (free-radical scavenging),[2],59.4 ± 2.1%
"O=C(O)c1cccc(O)c1 [compound 6, 3-hydroxybenzoic acid]",urease inhibition (%),urease,59.8 ± 0.6%
same,"antibacterial ZOI, S. typhi",Salmonella typhi,16 ± 1.5 mm
same,"antibacterial ZOI, M. luteus",M. luteus,15 ± 1.2 mm
same,TAC,[1],66.6 ± 1.5 μgAAE/mg extract
same,TRP,Total reducing power,62.5 ± 1.3 μgAAE/mg extract
same,amylase inhibition (%),α-amylase,31.5 ± 0.8%
same,"antibacterial ZOI, E. aerogenes",E. aerogenes,15 ± 1.4 mm
same,"antibacterial ZOI, S. setubal",S. setubal,14 ± 1.7 mm
same,lipase inhibition (%),lipase,51.9 ± 0.7%
same,"antibacterial ZOI, S. aureus",S. aureus (ATCC # 6538),15 ± 1.6 mm
same,DPPH % (free-radical scavenging),[2],65.8 ± 1.6%
same,DPPH % (free-radical scavenging),[2]; listed as 3-Hydroxybenzoic acid,65.8%
"C=C(C)[C@@H]1CC[C@]2(C)CC[C@]3(C)[C@H](CC[C@@H]4[C@@]5(C)CC[C@H](O)C(C)(C)[C@@H]5CC[C@]43C)[C@@H]12 [compound 1, lup-20(29)-en-3β-ol]",urease inhibition (%),urease,85.8 ± 0.9%
same,"antibacterial ZOI, S. typhi",Salmonella typhi,18 ± 1.3 mm
same,"antibacterial ZOI, S. typhi",Salmonella typhi; listed as lupeol,18 mm
same,"antibacterial ZOI, M. luteus",M. luteus,15 ± 1.1 mm
same,TAC,[1],55.5 ± 1.3 μgAAE/mg extract
same,TRP,Total reducing power,96.9 ± 1.6 μgAAE/mg extract
same,TRP,Total reducing power; listed as lupeol,96.9 μgAAE/mg extract
same,amylase inhibition (%),α-amylase,16.0 ± 0.4%
same,"antibacterial ZOI, E. aerogenes",E. aerogenes,14 ± 1.1 mm
same,"antibacterial ZOI, S. setubal",S. setubal,12 ± 1.3 mm
same,lipase inhibition (%),lipase,84.0 ± 0.8%
same,"antibacterial ZOI, S. aureus",S. aureus (ATCC # 6538),14 ± 1.2 mm
same,DPPH % (free-radical scavenging),[2],68.8 ± 1.1%
same,DPPH % (free-radical scavenging),[2]; listed as lupeol,68.8%
